Holding throughout (type): functional
Assay [1] relates to Talaromyces marneffei. The assay is described as follows: Antifungal activity against Penicillium marneffei at 10 to 50 ug/ml after 3 to 4 days by serial plate dilution method.
Assay [2] deals with Aspergillus flavus. Kind of assay: Antifungal activity against Aspergillus flavus at 10 to 50 ug/ml after 3 to 4 days by serial plate dilution method.
In assay [3] the test system is Aspergillus flavus. Kind of assay: Antifungal activity against Aspergillus flavus after 3 to 4 days by serial plate dilution method. In a few lines: (§1)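 Sabouraud's agar made from peptone, D-glucose and agar, pH 5.7, and lawned with a fungal spore suspension in normal saline. Wells cut with an agar punch received 10–50 mg/ml test compound in DMSO; DMSO-only control plates. Triplicate plates kept at 37 °C for 3–4 days.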

Assay [4] has as its system Aspergillus fumigatus. Kind of assay: Antifungal activity against Aspergillus fumigatus after 3 to 4 days by serial plate dilution method.
The test system of assay [5] is Trichophyton mentagrophytes. The assay is described as follows: Antifungal activity against Trichophyton mentagrophytes at 10 to 50 ug/ml after 3 to 4 days by serial plate dilution method.
For assay [6], the system named is Aspergillus fumigatus. The assay is described as follows: Antifungal activity against Aspergillus fumigatus at 10 to 50 ug/ml after 3 to 4 days by serial plate dilution method.
The subject of assay [7] is Trichophyton mentagrophytes. The assay is described as follows: Antifungal activity against Trichophyton mentagrophytes after 3 to 4 days by serial plate dilution method.
The subject of the next assay is Escherichia coli. Kind of assay: Antibacterial activity against Escherichia coli ATTC 25922 after 24 hrs by disk diffusion method. As to conditions: for MIC: Escherichia coli, ATTC 25922, 24 h. The essentials:
(§2)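 Discs with each concentration, in triplicate, on nutrient agar seeded with fresh bacteria. Incubated 37 °C for 24 h, with solvent and growth controls. Zones of inhibition and MIC recorded.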

In a further assay the test system is Staphylococcus aureus. The assay is described as follows: Antibacterial activity against Staphylococcus aureus ATCC 25923 after 24 hrs by disk diffusion method. Conditions: for MIC: Staphylococcus aureus, ATCC 25923, 24 h. The essentials:
as §2

The test system of assay [8] is Talaromyces marneffei. Kind of assay: Antifungal activity against Penicillium marneffei after 3 to 4 days by serial plate dilution method. The essentials:
as §1

Another assay has as its system Klebsiella sp. Kind of assay: Antibacterial activity against Klebsiella sp. after 24 hrs by disk diffusion method. Conditions: for MIC: Klebsiella sp., 24 h. In a few lines: as §2
The next assay has as its system Pseudomonas aeruginosa. The assay is described as follows: Antibacterial activity against Pseudomonas aeruginosa ATTC 27853 after 24 hrs by disk diffusion method. As to conditions: for MIC: Pseudomonas aeruginosa, ATTC 27853, 24 h. In a few lines: as §2
(In general: A growth-free zone around the sample is the usual read-out of agar diffusion tests.)

Converted amounts (≈) assume the structure as drawn.

Consider `O=C1NN=C(COc2ccccc2)C1Oc1ccccc1` (stereo not given), for which the “inhibition zone (IZ)” value came to 18 mm in the assay with Talaromyces marneffei [1]; 20 mm with Aspergillus flavus [2]; 19 mm in assay [5]; 21 mm in the assay on Aspergillus fumigatus [6]; 17 mm in the assay with Escherichia coli; 18 mm in the assay with Staphylococcus aureus. In addition, the “inhibition zone (IZ)” value in the assay on Klebsiella sp. came to 19 mm; in the assay with Pseudomonas aeruginosa, 16 mm. In addition, the MIC (against Aspergillus flavus [3]; with Aspergillus fumigatus [4]; in assay [7]; with Escherichia coli; with Staphylococcus aureus; in the assay on Talaromyces marneffei [8]) was 6.25 µg/mL (≈ 22.1 µM) in each case. Besides, the minimal inhibitory concentration (MIC) against Klebsiella sp. and in the assay on Pseudomonas aeruginosa was 6.25 µg/mL (≈ 22.1 µM) each time.
As to `CC1=NNC(=O)C1OCc1cccc(Br)c1` (stereo not given), the “inhibition zone (IZ)” value in the assay on Talaromyces marneffei [1] came to 18 mm; with Aspergillus flavus [2], 19 mm; in assay [5], 20 mm; in the assay on Aspergillus fumigatus [6] it was 18 mm; in the assay with Escherichia coli, 11 mm; in the assay with Staphylococcus aureus, 21 mm. Further, the “inhibition zone (IZ)” value in the assay with Klebsiella sp. is recorded as 19 mm; with Pseudomonas aeruginosa, 18 mm. The MIC (usually the smallest concentration in the dilution series that meets the test's criterion for growth inhibition) is 6.25 µg/mL (≈ 22.1 µM) with Aspergillus flavus [3]; 6.25 µg/mL (≈ 22.1 µM) in the assay with Aspergillus fumigatus [4]; 6.25 µg/mL (≈ 22.1 µM) in assay [7]; 25 µg/mL (≈ 88.3 µM) in the assay on Escherichia coli; 6.25 µg/mL (≈ 22.1 µM) in the assay with Staphylococcus aureus; 6.25 µg/mL (≈ 22.1 µM) against Talaromyces marneffei [8]. Moreover, the minimal inhibitory concentration (MIC) in the assay with Klebsiella sp. and in the assay with Pseudomonas aeruginosa was 6.25 µg/mL (≈ 22.1 µM) throughout.
On to `CC(C)C1=NNC(=O)C1Sc1ccccc1` (stereo not given), for which the “inhibition zone (IZ)” value in the assay with Talaromyces marneffei [1] worked out at 19 mm; in the assay with Aspergillus flavus [2] it was 18 mm; in [5] it was 16 mm; in the assay on Aspergillus fumigatus [6], 20 mm; in the assay on Escherichia coli, 18 mm; in the assay on Staphylococcus aureus it was 20 mm. The “inhibition zone (IZ)” value in the assay with Klebsiella sp. was 16 mm; with Pseudomonas aeruginosa it was 17 mm. Also, the minimal inhibitory concentration (MIC) (against Aspergillus flavus [3]; against Aspergillus fumigatus [4]; in assay [7]; with Escherichia coli; against Staphylococcus aureus; in the assay on Talaromyces marneffei [8]) was 6.25 µg/mL (≈ 26.7 µM) each time. Also, the MIC against Klebsiella sp. and in the assay with Pseudomonas aeruginosa was 6.25 µg/mL (≈ 26.7 µM) throughout.
With `CC1=NNC(=O)C1Sc1ccccc1` (stereo not given), the “inhibition zone (IZ)” value with Talaromyces marneffei [1] was found to be 21 mm; in the assay on Aspergillus flavus [2], 16 mm; in assay [5], 18 mm; in the assay with Aspergillus fumigatus [6], 17 mm; with Escherichia coli it was 13 mm; with Staphylococcus aureus, 18 mm. Moreover, the “inhibition zone (IZ)” value in the assay with Klebsiella sp. turned out to be 16 mm; in the assay on Pseudomonas aeruginosa, 19 mm. In addition, the minimal inhibitory concentration (MIC) is 6.25 µg/mL (≈ 30.3 µM) in the assay with Aspergillus flavus [3]; 6.25 µg/mL (≈ 30.3 µM) against Aspergillus fumigatus [4]; 6.25 µg/mL (≈ 30.3 µM) in assay [7]; 25 µg/mL (≈ 121 µM) against Escherichia coli; 6.25 µg/mL (≈ 30.3 µM) with Staphylococcus aureus; 6.25 µg/mL (≈ 30.3 µM) against Talaromyces marneffei [8]. The minimal inhibitory concentration (MIC) against Klebsiella sp. and against Pseudomonas aeruginosa was 6.25 µg/mL (≈ 30.3 µM) in each case.
Consider `O=C1NN=C(c2ccc(Cl)cc2)C1Oc1ccccc1` (stereo not given), for which the “inhibition zone (IZ)” value in the assay with Talaromyces marneffei [1] was less than 10 mm; with Aspergillus flavus [2] it was less than 10 mm; in assay [5], less than 10 mm; in the assay with Aspergillus fumigatus [6], less than 10 mm; in the assay with Escherichia coli, 12 mm; in the assay with Staphylococcus aureus it was 21 mm. Besides, the “inhibition zone (IZ)” value with Klebsiella sp. and with Pseudomonas aeruginosa was less than 10 mm throughout. For the same molecule, the MIC with Aspergillus flavus [3] was determined as 50 µg/mL (≈ 174 µM); against Aspergillus fumigatus [4], 50 µg/mL (≈ 174 µM); in [7], 50 µg/mL (≈ 174 µM); in the assay on Escherichia coli it was 25 µg/mL (≈ 87.2 µM); in the assay with Staphylococcus aureus, 6.25 µg/mL (≈ 21.8 µM); in the assay on Talaromyces marneffei [8], 50 µg/mL (≈ 174 µM). For the same molecule, the MIC against Klebsiella sp. and against Pseudomonas aeruginosa was 50 µg/mL (≈ 174 µM) in each case.
